Our source for the MIC values is ChEMBL document CHEMBL2146464, “Structure-activity relationship study of nitrosopyrimidines acting as antifungal agents” (Bioorg Med Chem, 2012).

Common to all, as to type: functional
Assay [1] has as its system Trichophyton mentagrophytes. As to the kind of experiment: Antifungal activity against Trichophyton mentagrophytes ATCC 9972 by NCCLS broth microdilution method. Conditions: read-out: MIC100. Summed up: (§1)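 MIC by broth microdilution per NCCLS M27-A3/M38-A2 in RPMI-1640 buffered to pH 7.0 with MOPS. Twofold dilutions from 250–0.98 µg/mL, final DMSO ≤1%. Inoculum 1–5 × 10³ CFU/mL. Incubated in a moist dark chamber, 30 °C for Aspergillus and 28–30 °C for dermatophytes. Read visually when control growth allowed. Endpoint is the lowest concentration giving total inhibition of visible growth (MIC100).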
On the technique in general: Dilution methods test growth across graded concentrations, often in twofold steps.

The next assay relates to Trichophyton rubrum. In words: Antifungal activity against Trichophyton rubrum CCC 110 by NCCLS broth microdilution method. Conditions: read-out: MIC100. The method, boiled down:
as §1

The subject of another assay is Candida tropicalis. In words: Antifungal activity against Candida tropicalis after 48 hrs by NCCLS broth microdilution method. The following applies: read-out: MIC100. The method, boiled down: (§2)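 Yeast MIC by NCCLS M27-A3 broth microdilution in RPMI-1640 buffered to pH 7.0 with MOPS. Twofold dilutions of 250–0.98 µg/mL, final DMSO ≤1%. Inoculum 1–5 × 10³ CFU/mL. Incubated at 30 °C in a moist dark chamber. Read visually at 48 h. MIC100 is the lowest concentration with no visible growth versus drug-free control.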

The test system of the next assay is Cryptococcus neoformans. In words: Antifungal activity against Cryptococcus neoformans ATCC 32264 after 48 hrs by NCCLS broth microdilution method. Conditions: ATCC 32264, 48 h, read-out: MIC100. Summed up: as §2
A further assay relates to Aspergillus niger. As to the kind of experiment: Antifungal activity against Aspergillus niger ATCC 9029 by NCCLS broth microdilution method. Conditions: read-out: MIC100. Summed up:
as §1

Another assay deals with Aspergillus fumigatus. As to the kind of experiment: Antifungal activity against Aspergillus fumigatus ATCC 26934 by NCCLS broth microdilution method. The following applies: read-out: MIC100. The method, boiled down:
as §1

In the next assay the test system is Candida albicans. In words: Antifungal activity against Candida albicans ATCC 10231 after 48 hrs by NCCLS broth microdilution method. The following applies: ATCC 10231, 48 h, read-out: MIC100. The method, boiled down:
as §2

A further assay concerns Aspergillus flavus. In words: Antifungal activity against Aspergillus flavus ATCC 9170 by NCCLS broth microdilution method. The following applies: read-out: MIC100. Summed up: as §1
The test system of another assay is Nannizzia gypsea. As to the kind of experiment: Antifungal activity against Microsporum gypseum CCC 115 by NCCLS broth microdilution method. The following applies: read-out: MIC100. The method, boiled down: as §1

Structures are written as SMILES. In brackets after ≈: the same amount, converted by molar mass.

Consider `CC(=O)N1CCN(c2ccc(OCC3COC(Cn4ccnc4)(c4ccc(Cl)cc4Cl)O3)cc2)CC1` (centres undefined) [KETOCONAZOLE], for which the MIC in [1] was 0.03 µg/mL (≈ 0.0565 µM); in the assay on Trichophyton rubrum, 0.03 µg/mL (≈ 0.0565 µM); in the assay on Candida tropicalis, 0.49 µg/mL (≈ 0.922 µM); in the assay with Cryptococcus neoformans, 0.25 µg/mL (≈ 0.47 µM); in the assay on Aspergillus niger, 0.25 µg/mL (≈ 0.47 µM); with Aspergillus fumigatus, 0.49 µg/mL (≈ 0.922 µM). Moreover, the MIC came out at 0.98 µg/mL (≈ 1.84 µM) in the assay with Candida albicans, 0.12 µg/mL (≈ 0.226 µM) in the assay on Aspergillus flavus and 0.06 µg/mL (≈ 0.113 µM) with Nannizzia gypsea.
